Laboratory results: ChEMBL document CHEMBL1156178, “Discovery of novel 6,6-heterocycles as transient receptor potential vanilloid (TRPV1) antagonists” (J Med Chem, 2010)
Values after ≈ are worked out from the molar mass of the structure shown. Blank lines part the entries; values can stand above or below the compound they belong to. Active and inactive are the calls of the source. No cut-off for these calls is given here.

Assays:
Rattus norvegicus [1] = species: Rattus norvegicus; experiment: Analgesic activity against carrageenan-induced thermal hyperalgesia in rat; type: functional; details: read-out: MED
[2] = Metabolic stability in rat liver microsomes assessed as compound remaining at 1 uM after 10 mins by LCMS analysis; type: ADME, Microsome; details: read-out: Activity
Outline: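 Compound (1 μM) incubated at 37 °C with 0.5 mg/mL male pooled rat liver microsomes; NADPH added to start the reaction. Aliquots were taken at 0 and 10 min and quenched into ice-cold acetonitrile with internal standard, then centrifuged. Parent was monitored as the M+1 ion by ESI-LCMS in selected-ion mode. Percent remaining was taken as the 10 min/0 min signal ratio, corrected by internal-standard recovery.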

[3] = Half life in rat at 2.7 mg/kg, iv and 2 mg/kg, po; type: ADME, organism-based; details: in vivo
MDR1 = experiment: Apparent permeability across pig LLC-PK1 cells expressing MDR1; type: ADME, cell-based, Sus scrofa
[4] = Solubility in 0.1 N HCL after 4 hrs by HPLC/MS analysis; type: physicochemical
[5] = biological target: Transient receptor potential cation channel subfamily V member 1 (Homo sapiens, UniProt Q8NER1); experiment: Antagonist activity at human recombinant TRPV1 expressed in HEK293 cells assessed as inhibition of capsaicin-induced calcium mobilization by FLIPR assay
[6] = Cmax in rat at 10 mg/kg, po; type: ADME, organism-based; design: dose 10 mg/kg, route oral; details: in vivo
[7] = Tmax in rat at 1 mg/kg, iv and 1 mg/kg, po; type: ADME, organism-based; details: in vivo
[8] = Cmax in rat at 100 mg/kg, po; type: ADME, organism-based; design: dose 100 mg/kg, route oral; details: in vivo
[9] = Plasma concentration in complete Freund's adjuvant treated Sprague-Dawley rat at 10 mg/kg, po qd for 2 days administered 24 hrs after CFA challenge after 2 hrs last post dose; type: ADME, organism-based; design: dose 10 mg/kg, route oral
[10] = biological target: Voltage-gated L-type calcium channel (Rattus norvegicus, UniProt P22002+Q02485+P27732); experiment: Inhibition of rat L-type calcium channel
[11] = Clearance in rat at 1 mg/kg, iv and 1 mg/kg, po; type: ADME, organism-based; details: in vivo
hERG (KCNH2) = hERG (KCNH2) (Homo sapiens, UniProt Q12809); experiment: Inhibition of human ERG expressed in COS7 cells at 10 uM by electrophysiology assay; type: cell-based, COS-7; details: COS7 cells expressing human ERG
[12] = biological target: Insulin receptor (Homo sapiens) (UniProt P06213); experiment: Inhibition of insulin receptor at 10 uM
[13] = Cmax in rat at 1 mg/kg, po; type: ADME, organism-based; design: dose 1 mg/kg, route oral; details: in vivo
[14] = Plasma concentration in complete Freund's adjuvant treated Sprague-Dawley rat at 1 mg/kg, po administered 24 hrs after CFA challenge after 2 hrs post dose; type: ADME, organism-based; design: dose 1 mg/kg, route oral
[15] = Tmax in rat at 10 mg/kg, po; type: ADME, organism-based; design: dose 10 mg/kg, route oral; details: in vivo
[16] = biological target: Mitogen-activated protein kinase 14 (Homo sapiens) (UniProt Q16539); experiment: Inhibition of p38alpha at 10 uM
Rattus norvegicus [17] = experiment: Liver blood flow in rat at 1 mg/kg, iv and 1 mg/kg, po; type: ADME, organism-based; details: in vivo
Rattus norvegicus [18] = experiment: Analgesic activity against CFA-induced inflammatory pain in Sprague-Dawley rat assessed as reversal of decrease in weight bearing at 10 mg/kg, po qd for 3 days administered 24 hrs after CFA challenge; type: functional, organism-based; design: dose 10 mg/kg
[19] = Fraction unbound in rat plasma; type: ADME, cell-free
[20] = Plasma concentration in complete Freund's adjuvant treated Sprague-Dawley rat at 3 mg/kg, po qd for 3 days administered 24 hrs after CFA challenge after 2 hrs last post dose; type: ADME, organism-based; design: dose 3 mg/kg, route oral
[21] = Volume of distribution in rat at 1 mg/kg, iv and 1 mg/kg, po; type: ADME, organism-based; details: in vivo
Rattus norvegicus [22] = experiment: Induction of hyperthermia in Sprague-Dawley rat at 3 mg/kg, po after 10 hrs; type: organism-based; design: dose 3 mg/kg, route oral; details: in vivo
[23] = Protein binding in rat plasma; type: ADME, cell-free; details: read-out: PPB (converted)
Homo sapiens [24] = species: Homo sapiens; experiment: Protein binding in human plasma; details: read-out: PPB (converted)
LLC-PK1 = experiment: Efflux ratio of permeability from […] in MDR1 transfected pig LLC-PK1 cells; type: ADME, cell-based, Sus scrofa
[25] = Plasma concentration in complete Freund's adjuvant treated Sprague-Dawley rat at 1 mg/kg, po qd for 3 days administered 24 hrs after CFA challenge after 2 hrs last post dose; type: ADME, organism-based; design: dose 1 mg/kg, route oral
[26] = biological target: Protein kinase C alpha type (Homo sapiens) (UniProt P17252); experiment: Inhibition of PKCalpha at 10 uM
[27] = Half life in rat at 1 mg/kg, iv and 1 mg/kg, po; type: ADME, organism-based; details: in vivo
[28] = Plasma concentration in complete Freund's adjuvant treated Sprague-Dawley rat at 1 mg/kg, po qd for 2 days administered 24 hrs after CFA challenge after 2 hrs last post dose; type: ADME, organism-based; design: dose 1 mg/kg, route oral
Rattus norvegicus [29] = experiment: Analgesic activity in po dosed rat assessed as reversal of carrageenan-induced thermal hyperalgesia administered 2 hrs after carrageenan challenge; type: functional, organism-based
Rattus norvegicus [30] = experiment: Analgesic activity in rat assessed as complete reversal of carrageenan-induced thermal hyperalgesia at 3 mg/kg, po administered 2 hrs after carrageenan challenge; type: functional, organism-based; design: dose 3 mg/kg
[31] = biological target: Mitogen-activated protein kinase 3 (Homo sapiens, UniProt P27361); experiment: Inhibition of human ERK1
[32] = biological target: T1, Transient receptor potential cation channel subfamily V member 1 (Rattus norvegicus, UniProt O35433); experiment: Inhibition of rat TRPV1 at pH 5 to 5.5
[33] = Plasma concentration in complete Freund's adjuvant treated Sprague-Dawley rat at 10 mg/kg, po administered 24 hrs after CFA challenge after 2 hrs post dose; type: ADME, organism-based; design: dose 10 mg/kg, route oral
Rattus norvegicus [34] = experiment: Induction of hyperthermia in Sprague-Dawley rat at 3 mg/kg, po after 1 hr; type: organism-based; design: dose 3 mg/kg, route oral; details: in vivo
[35] = biological target: Epidermal growth factor receptor (Homo sapiens) (UniProt P00533); experiment: Inhibition of EGFR at 10 uM
[36] = Ratio of drug level in brain to plasma in rat at 3 mg/kg, po after 1 hr; type: ADME, organism-based; design: dose 3 mg/kg, route oral
[37] = Plasma concentration in carrageenan treated rat at 3 mg/kg, po administered 2 hrs after carrageenan challenge measured after 1 hr; type: ADME, organism-based; design: dose 3 mg/kg, route oral
Homo sapiens [38] = species: Homo sapiens; experiment: Fraction unbound in human plasma
[39] = Tmax in rat at 100 mg/kg, po; type: ADME, organism-based; design: dose 100 mg/kg, route oral; details: in vivo
[40] = Plasma concentration in complete Freund's adjuvant treated Sprague-Dawley rat at 3 mg/kg, po administered 24 hrs after CFA challenge after 2 hrs post dose; type: ADME, organism-based; design: dose 3 mg/kg, route oral
[41] = AUC (0 to 24 hrs) in rat at 1 mg/kg, po; type: ADME, organism-based; design: time < 24 hr, dose 1 mg/kg, route oral; details: plasma
[42] = Tmax in rat at 1 mg/kg, po; type: ADME, organism-based; design: dose 1 mg/kg, route oral; details: in vivo
[43] = Plasma concentration in complete Freund's adjuvant treated Sprague-Dawley rat at 10 mg/kg, po qd for 3 days administered 24 hrs after CFA challenge after 2 hrs last post dose; type: ADME, organism-based; design: dose 10 mg/kg, route oral
[44] = Plasma concentration in complete Freund's adjuvant treated Sprague-Dawley rat at 3 mg/kg, po qd for 2 days administered 24 hrs after CFA challenge after 2 hrs last post dose; type: ADME, organism-based; design: dose 3 mg/kg, route oral
[45] = Equilibrium solubility in at pH 7.4; type: physicochemical; details: buffer
[46] = AUC (0 to 24 hrs) in rat at 10 mg/kg, po; type: ADME, organism-based; design: time < 24 hr, dose 10 mg/kg, route oral; details: plasma
[47] = AUC (0 to 24 hrs) in rat at 100 mg/kg, po; type: ADME, organism-based; design: time < 24 hr, dose 100 mg/kg, route oral; details: plasma
[48] = Oral bioavailability in rat at 1 mg/kg; type: ADME, organism-based; details: in vivo
[49] = Inhibition of PKA at 10 uM
[50] = Plasma concentration in carrageenan treated rat at 0.3 mg/kg, po administered 2 hrs after carrageenan challenge measured after 1 hr; type: ADME, organism-based; design: dose 0.3 mg/kg, route oral
Rattus norvegicus [51] = experiment: Induction of hyperthermia in Sprague-Dawley rat at 3 mg/kg, po qd for 4 days; type: organism-based; design: dose 3 mg/kg, route oral; details: in vivo, 96 h
[52] = Plasma concentration in carrageenan treated rat at 1 mg/kg, po administered 2 hrs after carrageenan challenge measured after 1 hr; type: ADME, organism-based; design: dose 1 mg/kg, route oral
Rattus norvegicus [53] = experiment: Clearance in rat at […] iv dose; type: ADME, organism-based; design: dose 1.5 mg/kg, route intravenous; details: in vivo
[54] = biological target: T1, Transient receptor potential cation channel subfamily V member 1; experiment: Inhibition of rat TRPV1

Transient receptor potential cation channel subfamily V member 1 (Homo sapiens, UniProt Q8NER1), sequence (Q8NER1 whole entry): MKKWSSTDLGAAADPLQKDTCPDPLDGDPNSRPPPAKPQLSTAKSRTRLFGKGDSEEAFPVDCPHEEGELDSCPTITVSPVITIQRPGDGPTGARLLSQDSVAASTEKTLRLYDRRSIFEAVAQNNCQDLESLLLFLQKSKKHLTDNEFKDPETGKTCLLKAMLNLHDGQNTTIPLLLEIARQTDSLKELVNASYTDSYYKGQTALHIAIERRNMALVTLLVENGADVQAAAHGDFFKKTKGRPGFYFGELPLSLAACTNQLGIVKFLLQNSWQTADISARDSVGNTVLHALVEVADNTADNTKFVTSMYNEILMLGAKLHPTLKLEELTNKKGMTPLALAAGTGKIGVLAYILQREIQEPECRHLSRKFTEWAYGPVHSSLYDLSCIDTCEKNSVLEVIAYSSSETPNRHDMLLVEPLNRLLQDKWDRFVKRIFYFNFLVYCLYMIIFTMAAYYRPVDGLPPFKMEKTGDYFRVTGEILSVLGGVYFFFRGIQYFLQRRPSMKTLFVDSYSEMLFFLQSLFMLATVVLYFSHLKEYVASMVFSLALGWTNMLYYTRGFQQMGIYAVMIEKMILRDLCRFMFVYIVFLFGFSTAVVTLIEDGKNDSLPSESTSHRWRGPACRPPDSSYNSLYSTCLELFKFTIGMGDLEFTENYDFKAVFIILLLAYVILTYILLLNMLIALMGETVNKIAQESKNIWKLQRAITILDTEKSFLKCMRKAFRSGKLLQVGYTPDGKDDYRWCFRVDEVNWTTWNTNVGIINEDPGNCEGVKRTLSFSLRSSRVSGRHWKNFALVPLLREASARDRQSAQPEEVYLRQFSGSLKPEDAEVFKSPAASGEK
T1 sequence (O35433 whole entry): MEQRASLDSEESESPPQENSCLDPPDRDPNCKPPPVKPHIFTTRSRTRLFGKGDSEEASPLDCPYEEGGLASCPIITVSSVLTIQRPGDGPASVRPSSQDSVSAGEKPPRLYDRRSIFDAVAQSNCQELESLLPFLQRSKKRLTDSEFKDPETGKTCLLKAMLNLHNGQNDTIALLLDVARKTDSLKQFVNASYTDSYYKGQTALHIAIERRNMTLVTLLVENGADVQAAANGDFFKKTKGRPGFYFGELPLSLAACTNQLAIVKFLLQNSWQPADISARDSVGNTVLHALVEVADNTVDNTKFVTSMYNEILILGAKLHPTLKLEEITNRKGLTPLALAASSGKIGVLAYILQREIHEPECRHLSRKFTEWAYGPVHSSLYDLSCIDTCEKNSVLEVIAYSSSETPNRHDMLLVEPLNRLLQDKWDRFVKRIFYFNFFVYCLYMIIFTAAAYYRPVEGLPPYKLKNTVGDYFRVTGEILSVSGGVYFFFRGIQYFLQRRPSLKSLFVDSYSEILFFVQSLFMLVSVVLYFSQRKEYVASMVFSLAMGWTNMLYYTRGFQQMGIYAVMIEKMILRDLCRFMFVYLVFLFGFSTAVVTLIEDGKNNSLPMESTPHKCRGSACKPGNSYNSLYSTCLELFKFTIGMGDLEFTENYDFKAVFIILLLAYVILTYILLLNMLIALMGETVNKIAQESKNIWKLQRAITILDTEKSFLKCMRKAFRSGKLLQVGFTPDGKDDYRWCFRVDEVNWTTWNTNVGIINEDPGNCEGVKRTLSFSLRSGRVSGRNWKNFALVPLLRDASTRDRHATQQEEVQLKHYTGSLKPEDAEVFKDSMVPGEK
Insulin receptor (Homo sapiens), sequence (P06213 28-758 limits assumed): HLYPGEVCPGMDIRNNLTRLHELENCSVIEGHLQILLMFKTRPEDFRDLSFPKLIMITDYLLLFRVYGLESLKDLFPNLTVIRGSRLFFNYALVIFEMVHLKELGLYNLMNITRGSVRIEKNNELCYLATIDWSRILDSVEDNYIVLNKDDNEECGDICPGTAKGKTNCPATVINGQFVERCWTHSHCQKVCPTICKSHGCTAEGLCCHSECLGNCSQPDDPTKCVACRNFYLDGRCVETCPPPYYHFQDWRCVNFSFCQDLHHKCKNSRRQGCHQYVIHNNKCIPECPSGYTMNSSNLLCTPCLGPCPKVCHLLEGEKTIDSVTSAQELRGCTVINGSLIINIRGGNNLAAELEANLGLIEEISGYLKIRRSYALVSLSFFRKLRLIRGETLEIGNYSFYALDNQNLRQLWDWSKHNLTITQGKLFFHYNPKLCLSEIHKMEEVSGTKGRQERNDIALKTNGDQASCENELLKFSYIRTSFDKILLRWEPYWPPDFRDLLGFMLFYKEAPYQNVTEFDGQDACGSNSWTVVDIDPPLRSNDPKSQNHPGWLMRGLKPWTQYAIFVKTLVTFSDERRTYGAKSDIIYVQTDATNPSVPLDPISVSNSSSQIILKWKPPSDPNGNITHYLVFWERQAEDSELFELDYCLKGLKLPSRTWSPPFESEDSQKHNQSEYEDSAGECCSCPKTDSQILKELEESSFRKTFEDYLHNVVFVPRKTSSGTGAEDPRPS
Insulin receptor (Homo sapiens), sequence (P06213 763-1382 limits assumed): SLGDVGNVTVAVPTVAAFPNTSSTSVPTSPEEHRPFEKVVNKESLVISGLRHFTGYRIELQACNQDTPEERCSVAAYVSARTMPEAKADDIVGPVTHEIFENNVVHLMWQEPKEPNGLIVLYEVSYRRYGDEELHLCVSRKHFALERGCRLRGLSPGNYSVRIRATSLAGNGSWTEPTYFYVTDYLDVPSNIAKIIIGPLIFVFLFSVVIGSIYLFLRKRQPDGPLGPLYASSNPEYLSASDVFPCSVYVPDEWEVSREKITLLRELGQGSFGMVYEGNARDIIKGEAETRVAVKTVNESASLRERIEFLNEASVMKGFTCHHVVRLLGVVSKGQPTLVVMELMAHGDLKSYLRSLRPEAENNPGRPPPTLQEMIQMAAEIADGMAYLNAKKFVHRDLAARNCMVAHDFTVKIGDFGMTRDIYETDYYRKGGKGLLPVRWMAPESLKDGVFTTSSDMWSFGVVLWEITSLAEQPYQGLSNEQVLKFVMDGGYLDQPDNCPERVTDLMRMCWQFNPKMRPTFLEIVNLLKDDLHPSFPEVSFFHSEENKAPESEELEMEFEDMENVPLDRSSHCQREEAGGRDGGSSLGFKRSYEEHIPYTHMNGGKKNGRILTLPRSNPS
Mitogen-activated protein kinase 14 (Homo sapiens), sequence (Q16539 whole entry): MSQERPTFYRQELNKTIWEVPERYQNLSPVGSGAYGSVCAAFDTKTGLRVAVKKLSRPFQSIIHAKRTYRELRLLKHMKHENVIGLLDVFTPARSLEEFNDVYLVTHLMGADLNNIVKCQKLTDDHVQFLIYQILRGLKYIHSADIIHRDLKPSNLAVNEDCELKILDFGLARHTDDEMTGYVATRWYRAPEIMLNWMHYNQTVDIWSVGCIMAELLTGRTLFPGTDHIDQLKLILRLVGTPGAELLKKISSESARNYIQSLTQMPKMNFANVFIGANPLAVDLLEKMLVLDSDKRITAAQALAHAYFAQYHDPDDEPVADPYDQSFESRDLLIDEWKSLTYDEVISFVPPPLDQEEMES
Mitogen-activated protein kinase 3, sequence (P27361 whole entry): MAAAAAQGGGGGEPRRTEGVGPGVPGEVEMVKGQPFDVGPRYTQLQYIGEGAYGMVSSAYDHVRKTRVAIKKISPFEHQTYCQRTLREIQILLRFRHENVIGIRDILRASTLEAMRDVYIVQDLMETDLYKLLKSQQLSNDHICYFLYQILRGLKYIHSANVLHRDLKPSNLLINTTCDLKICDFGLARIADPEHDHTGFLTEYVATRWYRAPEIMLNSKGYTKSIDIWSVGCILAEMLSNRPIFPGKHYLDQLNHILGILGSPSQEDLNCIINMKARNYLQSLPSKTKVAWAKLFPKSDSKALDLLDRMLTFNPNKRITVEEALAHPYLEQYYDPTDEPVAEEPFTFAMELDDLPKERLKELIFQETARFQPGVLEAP

SMILES: FC(F)(F)c1ccc(Nc2ncnc3cc(-c4ncccc4C(F)(F)F)ccc23)cc1 [NGD-8243]
minimal effective dose (Rattus norvegicus [1]): 0.1 mg/kg
remaining at 10 min, 1 µM [2]: 93%
half-life [3]: 8 h
Papp (MDR1): 11 ×10⁻⁶ cm/s
solubility at 4 h [4]: 16 µg/mL (≈ 36.8 µM)

SMILES: FC(F)(F)c1ccc(Nc2cnnc3cc(-c4ncccc4C(F)(F)F)ccc23)nc1
IC50 [5]: 29 nM

SMILES: FC(F)(F)c1ccc(Nc2cncc3nc(-c4ncccc4C(F)(F)F)ccc23)nc1
solubility at 4 h [4]: 20 µg/mL (≈ 45.9 µM)
IC50 [5]: 460 nM

SMILES: FC(F)(F)c1ccc(Nc2ccnc3nc(-c4ncccc4C(F)(F)F)ccc23)nc1
Cmax [6]: 2870 nM
Tmax [7]: 1.1 h
Cmax [8]: 12900 nM
concentration at 2 h [9]: 5230 nM
IC50 [10]: 3000 nM
clearance [11]: 34 mL/min/kg
inhibition at 10 µM (hERG (KCNH2)): 47%
inhibition [12]: inactive
Cmax [13]: 240 nM
concentration at 2 h [14]: 100 nM
Tmax [15]: 3.33 h
inhibition [16]: inactive
LBF (Rattus norvegicus [17]): 45%
Activity (Rattus norvegicus [18]): Active
fraction unbound [19]: 0.107
concentration at 2 h [20]: 930 nM
Vd [21]: 3.9 L/kg
Activity (Rattus norvegicus [22]): Non-toxic
fraction unbound [23]: 0.107
remaining at 10 min, 1 µM [2]: 100%
fraction unbound (Homo sapiens [24]): 0.065
Ratio (LLC-PK1): 1.7
concentration at 2 h [25]: 380 nM
inhibition [26]: inactive
half-life [27]: 1.4 h
concentration at 2 h [28]: 390 nM
Activity (Rattus norvegicus [29]): Dose-dependent effect
Activity (Rattus norvegicus [30]): Active
IC50 [31]: 980 nM
IC50 [32]: 3.25 nM
concentration at 2 h [33]: 2300 nM
Activity (Rattus norvegicus [34]): Non-toxic
inhibition [35]: inactive
Kp at 1 h [36]: 0.3
concentration at 1 h [37]: 1400 nM
fraction unbound (Homo sapiens [38]): 0.065
Tmax [39]: 6 h
concentration at 2 h [40]: 230 nM
Papp (MDR1): 29.8 ×10⁻⁶ cm/s
AUC(0-t) at 24 h [41]: 0.6 µM·h
Tmax [42]: 1.1 h
concentration at 2 h [43]: 3260 nM
concentration at 2 h [44]: 1330 nM
solubility thermodynamic [45]: 2 µg/mL (≈ 4.59 µM)
solubility at 4 h [4]: 40 µg/mL (≈ 91.9 µM)
AUC(0-t) at 24 h [46]: 22.6 µM·h
AUC(0-t) at 24 h [47]: 204 µM·h
bioavailability [48]: 52%
inhibition [49]: inactive
concentration at 1 h [50]: 60 nM
Activity (Rattus norvegicus [51]): Non-toxic
IC50 [5]: 2.2 nM
concentration at 1 h [52]: 300 nM

SMILES: FC(F)(F)c1ccc(Nc2ncnc3cc(-c4ncccc4C(F)(F)F)ccc23)nc1
CL (Rattus norvegicus [53]): 4.2 (ml/min)/kg
remaining at 10 min, 1 µM [2]: 91%
solubility at 4 h [4]: 33 µg/mL (≈ 75.8 µM)

SMILES: O=C(Nc1ccccc1Br)N[C@@H]1CCN(c2ccc(C(F)(F)F)cn2)C1 [SB-705498]
IC50 [54]: 32 nM

Now from value to compound:

solubility at 4 h [4]: 12 µg/mL (≈ 27.5 µM)
IC50 [5]: 79 nM
SMILES: FC(F)(F)c1ccc(Nc2nccc3nc(-c4ncccc4C(F)(F)F)cnc23)nc1

solubility at 4 h [4]: 1 µg/mL (≈ 2.29 µM)
IC50 [5]: 0.21 nM
SMILES: FC(F)(F)c1ccc(Nc2ncnc3nc(-c4ncccc4C(F)(F)F)cnc23)cc1

solubility at 4 h [4]: 6 µg/mL (≈ 13.8 µM)
IC50 [5]: 0.63 nM
SMILES: FC(F)(F)c1ccc(Nc2ncnc3cc(-c4ncccc4C(F)(F)F)cnc23)cc1
